According to ChEMBL document CHEMBL1144697, “9-cyano-1-azapaullone (cazpaullone), a glycogen synthase kinase-3 (GSK-3) inhibitor activating pancreatic beta cell protection and replication” (J Med Chem, 2008):
Calls of active or inactive are those of the source. The calls are words filed in the database; no cut-off is given here.

Key:
[1] = molecular target: Glycogen synthase kinase-3 (Homo sapiens, UniProt P49840+P49841); assay: Inhibition of GSK3alpha/beta in pig brain; design: species or system Sus scrofa; settings: target entry is the homologue from another species
[2] = molecular target: Cyclin-dependent kinase 5/CDK5 activator 1 (Homo sapiens, UniProt Q00535); assay: Inhibition of recombinant CDK5/p25 expressed in Escherichia coli
[3] = Inhibition of starfish CDK1/cyclin B; design: species or system Asteroidea
Procedure, shortened: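 Kinase inhibition assays at 15 µM final ATP, run in triplicate.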

INS-1E [4] = assay: Protection against glucose and palmitate-induced toxicity in rat INS-1E cells after 24 hrs; format: functional, cell-based
Procedure, shortened: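 INS-1E cells treated with compound over a concentration range, with or without 0.3 mM BSA-coupled palmitate plus 25 mM glucose for 24 h. Viability/metabolic activity measured as an indirect readout of mitochondrial energy production. At least four wells per point; representative of ≥3 independent studies.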

INS-1E [5] = assay: Inhibition of glucose and palmitate-induced apoptosis in rat INS-1E cells by DNA fragmentation assay; format: functional, cell-based
Procedure, shortened: (§1)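 INS-1E cells preincubated 1 h with compound (µM), then exposed to toxic high glucose/palmitate for 24 h. Apoptosis read as cytosolic DNA fragments or caspase activity, as fold change versus untreated control ± SD. At least four wells per point; Student's t test against glucose/palmitate alone.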

INS-1E [6] = assay: Inhibition of glucose and palmitate-induced apoptosis in rat INS-1E cells by caspase activity assay; format: functional, cell-based; procedure, shortened: as §1
INS-1E [7] = assay: Stimulation of rat INS-1E cell replication assessed as BrdU incorporation; format: functional, cell-based
Procedure, shortened: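 INS-1E cells exposed to compound at various concentrations for 24 h. Replication measured as BrdU incorporation, given as fold increase versus untreated cells ± SD. At least four wells per point, two independent studies, Student's t test.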

[8] = Activation of Pax4 RNA expression in rat INS-1E cells at 10 uM after 4 hrs relative to control; format: functional, cell-based
Procedure, shortened: (§2)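 Compound added to INS-1E cells for 4 h or 24 h. Pax4 and cyclophilin B transcripts quantified by qRT-PCR. Reported as fold change versus vehicle-treated control, with the control level set to 1. Mean of triplicates ± SD.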

[9] = Activation of Pax4 RNA expression in rat INS-1E cells at 10 uM after 24 hrs relative to control; format: functional, cell-based; procedure, shortened: as §2
[10] = Activation of cyclophilin B gene expression in rat INS-1E cells at 10 uM after 4 hrs relative to control; format: functional, cell-based; procedure, shortened: as §2
[11] = Activation of cyclophilin B gene expression in rat INS-1E cells at 10 uM after 24 hrs relative to control; format: functional, cell-based; procedure, shortened: as §2
SH-SY5Y = assay: Inhibition of GSK3 in human SHSY5Y cells assessed as beta-casein phosphorylation level in presence of MG132; format: cell-based; settings: in the assay text read “beta-catenin” for “beta-casein”
Procedure, shortened: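 Nearly confluent SH-SY5Y cells in DMEM with 10% FCS were co-treated with compound across a concentration range plus 2 µM MG132, DMSO ≤1% final. Phospho-β-catenin (Ser33/Ser37/Thr41) measured by ELISA and expressed as % of cells given MG132 alone (100%).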

[12] = Activation of Pax4 RNA expression in rat INS-1E cells at 1 uM after 4 hrs relative to control; format: functional, cell-based; procedure, shortened: as §2
[13] = Activation of Pax4 RNA expression in rat INS-1E cells at 1 uM after 24 hrs relative to control; format: functional, cell-based; procedure, shortened: as §2
[14] = Activation of cyclophilin B gene expression in rat INS-1E cells at 1 uM after 4 hrs relative to control; format: functional, cell-based; procedure, shortened: as §2
[15] = Activation of cyclophilin B gene expression in rat INS-1E cells at 1 uM after 24 hrs relative to control; format: functional, cell-based; procedure, shortened: as §2

Sequence of Cyclin-dependent kinase 5/CDK5 activator 1 (Q00535 whole entry): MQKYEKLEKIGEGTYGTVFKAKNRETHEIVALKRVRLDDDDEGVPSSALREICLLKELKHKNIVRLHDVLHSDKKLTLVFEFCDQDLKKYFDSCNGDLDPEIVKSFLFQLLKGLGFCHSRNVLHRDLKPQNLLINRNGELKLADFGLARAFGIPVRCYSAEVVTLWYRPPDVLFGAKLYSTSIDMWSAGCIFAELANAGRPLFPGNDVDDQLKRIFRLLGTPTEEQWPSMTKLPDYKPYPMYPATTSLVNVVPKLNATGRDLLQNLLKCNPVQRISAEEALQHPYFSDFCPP
Sequence of Cyclin-dependent kinase 5/CDK5 activator 1 (Q15078 whole entry, further chain): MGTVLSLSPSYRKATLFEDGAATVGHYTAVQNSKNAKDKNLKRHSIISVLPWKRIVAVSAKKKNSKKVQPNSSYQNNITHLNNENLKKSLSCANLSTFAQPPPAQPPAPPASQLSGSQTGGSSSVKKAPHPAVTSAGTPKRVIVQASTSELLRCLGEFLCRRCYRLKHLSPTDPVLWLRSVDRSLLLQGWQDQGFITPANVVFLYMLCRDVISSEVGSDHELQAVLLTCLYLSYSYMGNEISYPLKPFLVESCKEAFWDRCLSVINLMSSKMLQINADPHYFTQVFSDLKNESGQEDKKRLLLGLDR

## O=C1Cc2c([nH]c3ccc(F)cc23)-c2ncccc2N1
[1]
  IC50: 80 nM
[2]
  IC50: 3000 nM
[3]
  IC50: 4500 nM
INS-1E [4]
  Activity: Active
INS-1E [5]
  Activity: Active
INS-1E [6]
  Activity: Active
INS-1E [7]
  Activity: Dose-dependent effect
[8]
  Fold change: 0.97
[9]
  Fold change: 0.45
[10]
  Fold change: 1.14
[11]
  Fold change: 0.97

## O=C1Cc2c([nH]c3ccc(O)cc23)-c2ncccc2N1
[1]
  IC50: 1400 nM
[2]
  IC50: 5000 nM
[3]
  IC50: 4000 nM

## O=C1Cc2c([nH]c3ccc(Br)cc23)-c2ncccc2N1 [AZAKENPAULLONE]
[3]
  IC50: 2000 nM

## O=C1Cc2c([nH]c3ccc(Cl)cc23)-c2cnccc2N1
[1]
  IC50: 18 nM
[2]
  IC50: 210 nM
[3]
  IC50: 120 nM

## O=C1Cc2c([nH]c3ccc(C(=O)O)cc23)-c2ncccc2N1
[1]
  IC50: 100000 nM
[2]
  IC50: 30000 nM
[3]
  IC50: 2200 nM

## O=C1Cc2c([nH]c3ccccc23)-c2ncccc2N1
[1]
  IC50: 800 nM
[2]
  IC50: 9000 nM
[3]
  IC50: 7000 nM

## COc1ccc2[nH]c3c(c2c1)CC(=O)Nc1ccncc1-3
[1]
  IC50: 390 nM
[2]
  IC50: 400 nM
[3]
  IC50: 200 nM

## O=C1Cc2c([nH]c3c(F)cc(F)cc23)-c2ncccc2N1
[1]
  IC50: 1800 nM
[2]
  IC50: > 10000 nM
[3]
  IC50: > 10000 nM

## O=C1Cc2c([nH]c3ccc(F)cc23)-c2cnccc2N1
[1]
  IC50: 51 nM
[2]
  IC50: 260 nM
[3]
  IC50: 1200 nM

## Cn1c2c(c3ccccc31)CC(=O)Nc1ccncc1-2
[1]
  IC50: 400 nM
[2]
  IC50: > 10000 nM
[3]
  IC50: 8000 nM

## O=C1Cc2c(oc3ccc(Cl)cc23)-c2ccccc2N1
[1]
  IC50: > 10000 nM
[2]
  IC50: > 10000 nM
[3]
  IC50: > 10000 nM

## O=C1Cc2c([nH]c3ccc(C(F)(F)F)cc23)-c2ncccc2N1
[1]
  IC50: 8 nM
[2]
  IC50: 10000 nM
[3]
  IC50: 1650 nM
SH-SY5Y
  Activity: Dose-dependent effect
INS-1E [4]
  Activity: Active
INS-1E [5]
  Activity: Active
INS-1E [6]
  Activity: Active
INS-1E [7]
  Activity: Dose-dependent effect
[8]
  Fold change: 0.72
[9]
  Fold change: 0.61
[10]
  Fold change: 1.2
[11]
  Fold change: 1.3

## O=C1Nc2cc(Br)ccc2/C1=C1/Nc2ccccc2/C1=N\O
[12]
  Fold change: 1.02
[13]
  Fold change: 0.81
[14]
  Fold change: 1.04
[15]
  Fold change: 1.2

## O=C1Cc2c([nH]c3ccc(C(F)(F)F)cc23)-c2cnccc2N1
[1]
  IC50: 13 nM
[2]
  IC50: 120 nM
[3]
  IC50: 190 nM

## O=C1Cc2c(n(-c3ccccc3)c3ccccc23)-c2ncccc2N1
[1]
  IC50: > 10000 nM
[2]
  IC50: > 10000 nM
[3]
  IC50: > 10000 nM

## O=C1Cc2c(n3c4c(cccc24)CC3)-c2ncccc2N1
[1]
  IC50: 410 nM
[2]
  IC50: > 10000 nM
[3]
  IC50: > 10000 nM

## O=C1Cc2c(n(Cc3ccccc3)c3ccccc23)-c2cnccc2N1
[1]
  IC50: 410 nM
[2]
  IC50: > 10000 nM
[3]
  IC50: > 10000 nM

## O=C1Cc2c([nH]c3ccc(Br)cc23)-c2cnccc2N1
[1]
  IC50: 52 nM
[2]
  IC50: 180 nM
[3]
  IC50: 110 nM
